How the values were obtained:
[1] = tested on: AsojAgdL; test: glucose release; format: biochemical, Aspergillus sojae; conditions: 20 mM MES pH 6.0, 40 °C, 60 min
Method in brief: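 Recombinant enzyme expressed in A. nidulans, purified by His-Trap affinity then Superdex 200 gel filtration. Incubated with substrates at various concentrations for 60 min at 40 °C. Stopped with 10 % oxalic acid and 10 min boiling. Released glucose quantified by glucose assay kit. Km from nonlinear-regression Michaelis–Menten fit of initial velocities over the low-concentration range only.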

[2] = molecular target: T1, AnigAgdA (Aspergillus niger, UniProt P56526); test: glucose release, fit of v = Vmax[S]/; format: biochemical; conditions: 20 mM acetate pH 4.0, 40 °C, 60 min; substrate inhibition
T1 sequence (P56526 26-985): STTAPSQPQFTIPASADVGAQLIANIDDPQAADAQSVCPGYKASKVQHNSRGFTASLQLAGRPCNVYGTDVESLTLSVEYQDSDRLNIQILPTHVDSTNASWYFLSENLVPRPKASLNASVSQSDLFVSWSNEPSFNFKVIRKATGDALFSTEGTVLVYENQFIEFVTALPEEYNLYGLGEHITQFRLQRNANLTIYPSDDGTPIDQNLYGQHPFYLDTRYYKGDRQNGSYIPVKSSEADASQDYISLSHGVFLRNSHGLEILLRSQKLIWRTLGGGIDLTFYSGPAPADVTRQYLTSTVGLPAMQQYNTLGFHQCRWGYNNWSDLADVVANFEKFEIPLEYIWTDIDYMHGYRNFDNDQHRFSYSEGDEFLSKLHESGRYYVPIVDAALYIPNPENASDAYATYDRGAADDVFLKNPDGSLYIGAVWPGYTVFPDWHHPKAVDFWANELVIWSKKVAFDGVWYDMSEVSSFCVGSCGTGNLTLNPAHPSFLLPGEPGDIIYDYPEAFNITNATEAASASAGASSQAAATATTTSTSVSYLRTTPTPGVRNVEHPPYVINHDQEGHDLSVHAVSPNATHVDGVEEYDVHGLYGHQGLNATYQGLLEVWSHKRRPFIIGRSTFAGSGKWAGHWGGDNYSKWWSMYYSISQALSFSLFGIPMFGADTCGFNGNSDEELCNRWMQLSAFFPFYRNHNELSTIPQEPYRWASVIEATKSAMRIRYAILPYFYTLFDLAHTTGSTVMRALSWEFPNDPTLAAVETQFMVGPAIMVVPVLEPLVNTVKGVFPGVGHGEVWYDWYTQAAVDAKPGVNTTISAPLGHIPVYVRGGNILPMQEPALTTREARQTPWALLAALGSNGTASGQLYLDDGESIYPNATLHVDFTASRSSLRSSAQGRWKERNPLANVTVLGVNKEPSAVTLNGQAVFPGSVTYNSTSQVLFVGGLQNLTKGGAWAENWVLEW

[3] = low substrate range only (substrate inhibition)

Structure (SMILES)	Km [1]	Ki [2]	Km [1, 3]
OC[C@H]1O[C@H](OC[C@H]2OC(O)[C@H](O)[C@@H](O)[C@@H]2O)[C@H](O)[C@@H](O)[C@@H]1O (stereo partly shown) [Isomaltose]	2000 ± 300 µM		
OC[C@H]1O[C@H](O[C@H]2C(O)O[C@H](CO)[C@@H](O)[C@@H]2O)[C@H](O)[C@@H](O)[C@@H]1O (stereo partly shown) [Kojibiose]	2100 ± 300 µM		
OC[C@H]1O[C@H](O[C@H]2[C@H](O)[C@@H](O)[C@@H](O[C@H]3[C@H](O)[C@@H](O)[C@@H](O[C@H]4[C@H](O)[C@@H](O)[C@@H](O[C@H]5[C@H](O)[C@@H](O)[C@@H](O[C@H]6[C@H](O)[C@@H](O)C(O)O[C@@H]6CO)O[C@@H]5CO)O[C@@H]4CO)O[C@@H]3CO)O[C@@H]2CO)[C@H](O)[C@@H](O)[C@@H]1O (stereo partly shown) [Maltohexaose]		30.8 ± 7.0 mM	900 ± 100 µM
OC[C@H]1O[C@H](O[C@H]2[C@H](O)[C@@H](O)C(O)O[C@@H]2CO)[C@H](O)[C@@H](O)[C@@H]1O (stereo partly shown) [Maltose]	2200 ± 300 µM	12.0 ± 3.6 mM	
OC[C@H]1O[C@H](O[C@H]2[C@H](O)[C@@H](O)[C@@H](O[C@H]3[C@H](O)[C@@H](O)[C@@H](O[C@H]4[C@H](O)[C@@H](O)C(O)O[C@@H]4CO)O[C@@H]3CO)O[C@@H]2CO)[C@H](O)[C@@H](O)[C@@H]1O (stereo partly shown) [Maltotetraose]			1600 ± 100 µM
OC[C@H]1O[C@H](O[C@H]2[C@H](O)[C@@H](O)[C@@H](O[C@H]3[C@H](O)[C@@H](O)C(O)O[C@@H]3CO)O[C@@H]2CO)[C@H](O)[C@@H](O)[C@@H]1O (stereo partly shown) [Maltotriose]		3.8 ± 0.7 mM	2000 µM
OC[C@H]1O[C@H](O[C@H]2[C@H](O)[C@@H](CO)OC(O)[C@@H]2O)[C@H](O)[C@@H](O)[C@@H]1O (stereo partly shown) [Nigerose]	2500 ± 400 µM		

The next lines start with the values.

Km [1]	Ki [2]	Km [1, 3]	Structure (SMILES)
1100 ± 200 µM			OC[C@H]1O[C@H](OC[C@H]2O[C@H](OC[C@H]3O[C@H](OC[C@H]4O[C@H](OC[C@H]5O[C@H](OC[C@H]6OC(O)[C@H](O)[C@@H](O)[C@@H]6O)[C@H](O)[C@@H](O)[C@@H]5O)[C@H](O)[C@@H](O)[C@@H]4O)[C@H](O)[C@@H](O)[C@@H]3O)[C@H](O)[C@@H](O)[C@@H]2O)[C@H](O)[C@@H](O)[C@@H]1O (stereo partly shown) [Isomaltohexaose]
900 ± 100 µM			OC[C@H]1O[C@H](OC[C@H]2O[C@H](OC[C@H]3O[C@H](OC[C@H]4O[C@H](OC[C@H]5OC(O)[C@H](O)[C@@H](O)[C@@H]5O)[C@H](O)[C@@H](O)[C@@H]4O)[C@H](O)[C@@H](O)[C@@H]3O)[C@H](O)[C@@H](O)[C@@H]2O)[C@H](O)[C@@H](O)[C@@H]1O (stereo partly shown) [Isomaltopentaose]
2400 ± 800 µM			OC[C@H]1O[C@H](OC[C@H]2O[C@H](OC[C@H]3O[C@H](OC[C@H]4OC(O)[C@H](O)[C@@H](O)[C@@H]4O)[C@H](O)[C@@H](O)[C@@H]3O)[C@H](O)[C@@H](O)[C@@H]2O)[C@H](O)[C@@H](O)[C@@H]1O (stereo partly shown) [Isomaltotetraose]
500 ± 100 µM			OC[C@H]1O[C@H](OC[C@H]2O[C@H](OC[C@H]3OC(O)[C@H](O)[C@@H](O)[C@@H]3O)[C@H](O)[C@@H](O)[C@@H]2O)[C@H](O)[C@@H](O)[C@@H]1O (stereo partly shown) [Isomaltotriose]
	19.6 ± 2.2 mM	900 ± 100 µM	OC[C@H]1O[C@H](O[C@H]2[C@H](O)[C@@H](O)[C@@H](O[C@H]3[C@H](O)[C@@H](O)[C@@H](O[C@H]4[C@H](O)[C@@H](O)[C@@H](O[C@H]5[C@H](O)[C@@H](O)C(O)O[C@@H]5CO)O[C@@H]4CO)O[C@@H]3CO)O[C@@H]2CO)[C@H](O)[C@@H](O)[C@@H]1O (stereo partly shown) [Maltopentaose]
